Measurements reported in ChEMBL document CHEMBL1148400, “Synthesis of nitro esters of prednisolone, new compounds combining pharmacological properties of both glucocorticoids and nitric oxide” (J Med Chem, 2004).
≈ marks a conversion by molar mass, not a printed value.

Key:
[1] = Water solubility was determined; assay type: ADME
In short: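 Excess compound stirred in pH 7.4 phosphate buffer 3 h (25 °C), filtered 0.45 μm; saturated solution absorbance read at each compound's UV maximum and concentration derived against a standard solution; reported in mM.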

[2] = target: T1, Glucocorticoid receptor (Homo sapiens) (UniProt P04150); test: Inhibition of [3H]dexamethasone binding to glucocorticoid receptor of human blood mononuclear cells
T1 sequence (whole entry): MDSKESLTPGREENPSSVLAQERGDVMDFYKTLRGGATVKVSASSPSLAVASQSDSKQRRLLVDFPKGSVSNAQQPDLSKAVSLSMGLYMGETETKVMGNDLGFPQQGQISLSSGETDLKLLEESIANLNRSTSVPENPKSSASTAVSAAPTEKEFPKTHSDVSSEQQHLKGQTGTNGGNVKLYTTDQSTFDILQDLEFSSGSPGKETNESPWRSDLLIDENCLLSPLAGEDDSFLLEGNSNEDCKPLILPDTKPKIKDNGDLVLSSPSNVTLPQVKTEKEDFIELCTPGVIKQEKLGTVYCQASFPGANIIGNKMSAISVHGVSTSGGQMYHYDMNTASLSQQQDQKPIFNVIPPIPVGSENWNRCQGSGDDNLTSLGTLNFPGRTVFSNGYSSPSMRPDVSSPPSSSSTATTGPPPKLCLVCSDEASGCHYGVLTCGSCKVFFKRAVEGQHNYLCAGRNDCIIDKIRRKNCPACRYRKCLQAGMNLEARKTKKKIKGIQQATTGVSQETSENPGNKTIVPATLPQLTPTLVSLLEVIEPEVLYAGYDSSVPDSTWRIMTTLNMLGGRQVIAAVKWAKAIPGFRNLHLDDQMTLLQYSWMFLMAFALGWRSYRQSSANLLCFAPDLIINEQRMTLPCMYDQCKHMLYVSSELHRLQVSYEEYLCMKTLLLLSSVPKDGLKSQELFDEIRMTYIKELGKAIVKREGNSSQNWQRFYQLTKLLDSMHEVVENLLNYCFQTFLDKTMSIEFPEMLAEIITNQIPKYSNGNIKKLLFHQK
In short: (§1)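 PBMC isolated from human blood by histopaque gradient; 1×10^6 cells in RPMI with 1% glutamine given 50 nM [3H]dexamethasone plus compound at 1 μM (from 10 mM DMSO stock; control 0.1% DMSO), 1 h at 37 °C. Four ice-cold PBS washes, bound label by scintillation minus nonspecific binding; fmol/mL and % specific displacement; n = 3.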

[3] = target: T1, Glucocorticoid receptor (Homo sapiens); test: Displacement of [3H]dexamethasone from glucocorticoid receptor of human blood mononuclear cells at 1 uM; in short: as §1
Mus musculus = organism: Mus musculus; test: Compound was tested for the inhibition of neutrophil (PMN) extravasation in the zymosan-induced peritonitis mouse; assay type: functional; design: unit: PMN per peritoneal cavity
In short: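 Mice dosed i.p. at 13.8 μmol/kg (equimolar to 5 mg/kg prednisolone) 1 h before i.p. zymosan (1 mg in 0.5 mL saline); vehicle peanut oil. Polymorphonuclear cells recruited per peritoneal cavity counted at 4 h; % inhibition vs vehicle group; mean ± SEM, n = 5 mice/group; ANOVA with Bonferroni.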

solubility [1] [µM] | [3H]dexamethasone bound [2] [fmol/mL] | Displacement [3] [%] | SMILES | Activity (Mus musculus)
710 (≈ 408 µg/mL) | 1.7 | 86 | C[C@]12C=CC(=O)C=C1CCC1C2[C@@H](O)C[C@@]2(C)C1CC[C@]2(O)C(=O)COC(=O)CN1CCC(CCO[N+](=O)[O-])CC1 (some centres undefined) | 
 | 19.8 |  | C[C@]12C=CC(=O)C=C1CCC1C2[C@@H](O)C[C@@]2(C)C1CC[C@]2(O)C(=O)COC(=O)c1cccc(CO[N+](=O)[O-])c1 (some centres undefined) | 
 | 5.3 | 57 | C[C@]12C=CC(=O)C=C1CCC1C2[C@@H](O)C[C@@]2(C)C1CC[C@]2(O)C(=O)COC(=O)c1ccc(CO)cc1 (some centres undefined) | 
 | 8.7 | 30 | C[C@]12C=CC(=O)C=C1CCC1C2[C@@H](O)C[C@@]2(C)C1CC[C@]2(O)C(=O)COC(=O)c1ccccc1CO[N+](=O)[O-] (some centres undefined) | 
270 (≈ 97.3 µg/mL) | 5.5 | 56 | C[C@]12C=CC(=O)C=C1CC[C@@H]1[C@@H]2[C@@H](O)C[C@@]2(C)[C@H]1CC[C@]2(O)C(=O)CO [PREDNISOLONE] | 
150 (≈ 88.3 µg/mL) | 2.3 | 81 | C[C@]12C=CC(=O)C=C1CCC1C2[C@@H](O)C[C@@]2(C)C1CC[C@]2(O)C(=O)COC(=O)CN1CCC(CCCO[N+](=O)[O-])CC1 (some centres undefined) | 
 | 1.6 | 87 | C[C@]12C=CC(=O)C=C1CCC1C2[C@@H](O)C[C@@]2(C)C1CC[C@]2(O)C(=O)COC(=O)CCCO[N+](=O)[O-] (some centres undefined) | 9100000
21300 (≈ 12300 µg/mL) | 4.2 | 66 | C[C@]12C=CC(=O)C=C1CCC1C2[C@@H](O)C[C@@]2(C)C1CC[C@]2(O)C(=O)COC(=O)CN1CCN(CCO[N+](=O)[O-])CC1 (some centres undefined) | 9000000

SMILES | solubility [1] [µM] | [3H]dexamethasone bound [2] [fmol/mL] | Displacement [3] [%] | Activity (Mus musculus)
C[C@]12C=CC(=O)C=C1CCC1C2[C@@H](O)C[C@@]2(C)C1CC[C@]2(O)C(=O)COC(=O)c1ccc(CO[N+](=O)[O-])cc1 (some centres undefined) | 7 (≈ 3.78 µg/mL) | 6.6 | 47 | 4100000
C[C@]12C=CC(=O)C=C1CCC1C2[C@@H](O)C[C@@]2(C)C1CC[C@]2(O)C(=O)COC(=O)CN1CCN(CCCO[N+](=O)[O-])CC1 (some centres undefined) | 53300 (≈ 31400 µg/mL) | 2.1 | 83 | 7800000
